For orientation: EC50 means the midpoint of the concentration-response curve.

The assay has as its system BJeLR fibroblasts viability, alamar blue fluorescence, 48 h. Briefly: cytotoxicity toward RAS-transformed BJeLR fibroblasts, dose response, cell-based, alamar blue fluorescence, 48 h, powder samples (AID 2608). In short, it runs like this: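 Material: BJ fibroblasts transformed with hTERT, SV40 LT/ST and HRASV12; Quantity: 1000 cells per well; Dosing: 2-fold compound dilution series, 0.01–5.33 µg/mL final; Schedule: 48 h exposure, 37 °C, 5% CO2, ~16 h alamar blue; Measured by: alamar blue fluorescence at 544/590 nm.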
In general terms: The colour change of resazurin is a common sign of viable cells or microbes.

The structures appear in SMILES notation.

`COc1ccc(N(C(=O)CCl)C(C(=O)NCCc2ccccc2)c2cccs2)cc1` (centres undefined): the EC50 is 217 nM. Turning to `Cc1ccc(C2CC(c3cccs3)=NN2C(=O)CCl)cc1` (centres undefined), the EC50 was 776 nM. As to `Nc1nc(CCl)nc(Nc2ccc3ccccc3c2)n1`, the EC50 is 85 nM. In the case of `Cc1ccc(N(C(=O)CCl)C(C(=O)NC2CCCCC2)c2cccnc2)cc1C` (centres undefined), the EC50 was 160 nM. For `O=C(CCl)N=c1sccn1Cc1ccccc1Cl`, the half-maximal effective concentration (EC50) is 149 nM. The figure for `COc1ccc(CN(CCC(c2ccccc2)c2ccc(OC(C)C)cc2)C(=O)CCl)cc1OC` (centres undefined) is 642 nM. Take `COc1cccc(N(C(=O)CCl)C(C(=O)NCCc2ccccc2)c2cccs2)c1` (centres undefined): the EC50 was 168 nM. With `COc1ccc(N(C(=O)CCl)C(C(=O)NCCc2ccccc2)c2cccs2)cc1Cl` (centres undefined), the EC50 is 26 nM.

For the molecule `CCOc1ccc(Nc2nc(N)nc(CCl)n2)cc1`, the EC50 was 226 nM. In the case of `COc1ccc(C(C(=O)NC2CCCCC2)N(C(=O)CCl)c2ccc(C)cc2)cc1` (centres undefined) it was 161 nM.

On to `COc1ccc(C(C(=O)NC2CCCCC2)N(C(=O)CCl)c2cccc(Cl)c2)cc1` (centres undefined), for which the concentration giving a half-maximal response (EC50) was 171 nM. Take `C=CCOc1ccccc1CN(C(=O)CCl)c1ccc2c(c1)OCO2`: the concentration for a half-maximal effect (EC50) was 855 nM. `COC(=O)[C@@H]1Cc2c([nH]c3ccccc23)C(C)(C)N1C(=O)CCl`: the EC50 is 475 nM. The figure for `CCCCCCCN(C(=O)CCl)c1cccc(C)c1` is 119 nM.

(Values after PubChem BioAssay AID2608 (Broad Institute, 2010).)
